# Measured values reported in ChEMBL document CHEMBL4339192, “De Novo Designed Amphipathic α-Helical Antimicrobial Peptides Incorporating Dab and Dap Residues on the Polar Face To Treat the Gram-Negative Pathogen, Acinetobacter baumannii” (J Med Chem, 2019).
# Where a SMILES comes first, the peptide text is derived from it. [ ]: non-standard residue; d: D form. Dab = NCC[C@H](N)C(=O)O
# How the values were obtained:
# Acinetobacter baumannii [1] = test: Antibacterial activity against Acinetobacter baumannii isolate 9383370 measured after 24 hrs by microtiter dilution method; type: functional; details: isolate 9383370, 24 h
# Procedure, shortened: (§1)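 Broth microdilution in Mueller-Hinton (MH) medium. […] Plates were incubated 24 h at 37 °C. MIC was the lowest peptide concentration that inhibited growth, based on three sets of replicates.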
# Acinetobacter baumannii [2] = test: Antibacterial activity against Acinetobacter baumannii isolate 1007660 measured after 24 hrs by microtiter dilution method; type: functional; details: isolate 1007660, 24 h; procedure, shortened: as §1
# Acinetobacter baumannii [3] = test: Antibacterial activity against polymyxin B/colistin-resistant Acinetobacter baumannii M89941 measured after 24 hrs by microtiter dilution method; type: functional; details: M89941, 24 h; procedure, shortened: as §1
# Acinetobacter baumannii [4] = test: Antibacterial activity against Acinetobacter baumannii 649 measured after 24 hrs in presence of 25% human serum by microtiter dilution method; type: functional; details: Acinetobacter baumannii, 649, 24 h
# Procedure, shortened: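 Blood strain 649 was tested by MH broth microdilution with and without 25% (v/v) human serum added to the medium. The test used a final inoculum of 5 × 10^5 cfu/mL and incubation at 37 °C. The ratio is the MIC in serum over the MIC in MH alone.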
# Acinetobacter baumannii [5] = test: Antibacterial activity against Acinetobacter baumannii isolate 1018887 measured after 24 hrs by microtiter dilution method; type: functional; details: isolate 1018887, 24 h; procedure, shortened: as §1
# Acinetobacter baumannii [6] = test: Antibacterial activity against Acinetobacter baumannii isolate 1010282 measured after 24 hrs by microtiter dilution method; type: functional; details: isolate 1010282, 24 h; procedure, shortened: as §1
# Acinetobacter baumannii [7] = test: Antibacterial activity against polymyxin B/colistin-resistant Acinetobacter baumannii M89955 measured after 24 hrs by microtiter dilution method; type: functional; details: M89955, 24 h; procedure, shortened: as §1
# Acinetobacter baumannii [8] = test: Antibacterial activity against Acinetobacter baumannii isolate 965463 measured after 24 hrs by microtiter dilution method; type: functional; details: isolate 965463, 24 h; procedure, shortened: as §1
# Acinetobacter baumannii [9] = test: Antibacterial activity against polymyxin B/colistin-resistant Acinetobacter baumannii M89949 measured after 24 hrs by microtiter dilution method; type: functional; details: M89949, 24 h; procedure, shortened: as §1
# Acinetobacter baumannii [10] = test: Antibacterial activity against Acinetobacter baumannii isolate 964304 measured after 24 hrs by microtiter dilution method; type: functional; details: isolate 964304, 24 h; procedure, shortened: as §1
# Acinetobacter baumannii [11] = test: Antibacterial activity against Acinetobacter baumannii isolate 1010245 measured after 24 hrs by microtiter dilution method; type: functional; details: isolate 1010245, 24 h; procedure, shortened: as §1
# Acinetobacter baumannii [12] = test: Antibacterial activity against Acinetobacter baumannii isolate 1021371 measured after 24 hrs by microtiter dilution method; type: functional; details: isolate 1021371, 24 h; procedure, shortened: as §1
# Acinetobacter baumannii [13] = test: Antibacterial activity against Acinetobacter baumannii isolate 963659 measured after 24 hrs by microtiter dilution method; type: functional; details: isolate 963659, 24 h; procedure, shortened: as §1
# [14] = Therapeutic index, ratio of HC50 for human RBC to MIC for polymyxin B/colistin-resistant Acinetobacter baumannii M89955; type: toxicity; details: human red blood cells, read-out: TI
# Procedure, shortened: (§2)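 T.I. = HC50/MIC. For HC50, peptide (quantified by amino acid analysis) was two-fold serially diluted over 12 concentrations up to 1000 μg/mL. It was incubated with 1% fresh human erythrocytes in PBS, pH 7.4, for 18 h at 37 °C. After 800g centrifugation, hemoglobin was read at 570 nm against water (100%) and no-peptide (0%) controls. HC50 came from a lysis-versus-concentration plot, average of 3 replicates.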
# [15] = Therapeutic index, ratio of HC50 for human RBC to MIC for polymyxin B/colistin-resistant Acinetobacter baumannii M89963; type: toxicity; details: human red blood cells, read-out: TI; procedure, shortened: as §2
# Acinetobacter baumannii [16] = test: Antibacterial activity against Acinetobacter baumannii isolate 1002956 measured after 24 hrs by microtiter dilution method; type: functional; details: isolate 1002956, 24 h; procedure, shortened: as §1
# [17] = Therapeutic index, ratio of HC50 for human RBC to MIC for polymyxin B/colistin-resistant Acinetobacter baumannii M89949; type: toxicity; details: human red blood cells, read-out: TI; procedure, shortened: as §2
# [18] = Therapeutic index, ratio of HC50 for human RBC to MIC for polymyxin B/colistin-resistant Acinetobacter baumannii M89953; type: toxicity; details: human red blood cells, read-out: TI; procedure, shortened: as §2
# Acinetobacter baumannii [19] = test: Antibacterial activity against Acinetobacter baumannii 649 measured after 24 hrs by microtiter dilution method; type: functional; details: Acinetobacter baumannii, 649, 24 h; procedure, shortened: as §1
# Acinetobacter baumannii [20] = test: Antibacterial activity against Acinetobacter baumannii isolate 963618 measured after 24 hrs by microtiter dilution method; type: functional; details: isolate 963618, 24 h; procedure, shortened: as §1
# [21] = Therapeutic index, ratio of HC50 for human RBC to MIC for polymyxin B/colistin-resistant Acinetobacter baumannii M89951; type: toxicity; details: human red blood cells, read-out: TI; procedure, shortened: as §2
# Acinetobacter baumannii [22] = test: Antibacterial activity against Acinetobacter baumannii isolate 1001611 measured after 24 hrs by microtiter dilution method; type: functional; details: isolate 1001611, 24 h; procedure, shortened: as §1
# Acinetobacter baumannii [23] = test: Antibacterial activity against Acinetobacter baumannii isolate 968886 measured after 24 hrs by microtiter dilution method; type: functional; details: isolate 968886, 24 h; procedure, shortened: as §1
# [24] = Therapeutic index, ratio of HC50 for human RBC to MIC for polymyxin B/colistin-resistant Acinetobacter baumannii M89941; type: toxicity; details: human red blood cells, read-out: TI; procedure, shortened: as §2
# Acinetobacter baumannii [25] = test: Antibacterial activity against polymyxin B/colistin-resistant Acinetobacter baumannii M89951 measured after 24 hrs by microtiter dilution method; type: functional; details: M89951, 24 h; procedure, shortened: as §1
# Acinetobacter baumannii [26] = test: Antibacterial activity against Acinetobacter baumannii isolate 952654 measured after 24 hrs by microtiter dilution method; type: functional; details: isolate 952654, 24 h; procedure, shortened: as §1
# Acinetobacter baumannii [27] = test: Antibacterial activity against Acinetobacter baumannii isolate 1017395 measured after 24 hrs by microtiter dilution method; type: functional; details: isolate 1017395, 24 h; procedure, shortened: as §1
# Acinetobacter baumannii [28] = test: Antibacterial activity against Acinetobacter baumannii isolate 977751 measured after 24 hrs by microtiter dilution method; type: functional; details: isolate 977751, 24 h; procedure, shortened: as §1
# Acinetobacter baumannii [29] = test: Antibacterial activity against Acinetobacter baumannii isolate 981650 measured after 24 hrs by microtiter dilution method; type: functional; details: isolate 981650, 24 h; procedure, shortened: as §1
# Acinetobacter baumannii [30] = test: Antibacterial activity against polymyxin B/colistin-resistant Acinetobacter baumannii M89953 measured after 24 hrs by microtiter dilution method; type: functional; details: M89953, 24 h; procedure, shortened: as §1
# [31] = Therapeutic index, ratio of HC50 for human RBC to MIC for polymyxin B/colistin-resistant Acinetobacter baumannii M89952; type: toxicity; details: human red blood cells, read-out: TI; procedure, shortened: as §2
# Acinetobacter baumannii [32] = test: Antibacterial activity against polymyxin B/colistin-resistant Acinetobacter baumannii M89963 measured after 24 hrs by microtiter dilution method; type: functional; details: M89963, 24 h; procedure, shortened: as §1
# [33] = Hemolytic activity against human RBC measured after 18 hrs by spectrophotometric method; type: ADME, cell-based, Erythrocyte; details: human red blood cells (erythrocytes)
# Procedure, shortened: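 Peptide (amount by amino acid analysis), two-fold serial dilutions at 12 concentrations up to 1000 μg/mL, with 1% human erythrocytes in PBS pH 7.4, 37 °C, 18 h. Unlysed cells removed by centrifugation (800g); hemoglobin read at 570 nm. Water-lysed cells = 100%, no-peptide cells = 0%. HC50 from plot of % lysis vs concentration (μM), average of 3 replicates.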
# Acinetobacter baumannii [34] = test: Antibacterial activity against Acinetobacter baumannii isolate 1035794 measured after 24 hrs by microtiter dilution method; type: functional; details: isolate 1035794, 24 h; procedure, shortened: as §1
# Acinetobacter baumannii [35] = test: Antibacterial activity against Acinetobacter baumannii isolate 961997 measured after 24 hrs by microtiter dilution method; type: functional; details: isolate 961997, 24 h; procedure, shortened: as §1
# Acinetobacter baumannii [36] = test: Antibacterial activity against polymyxin B/colistin-resistant Acinetobacter baumannii M89952 measured after 24 hrs by microtiter dilution method; type: functional; details: M89952, 24 h; procedure, shortened: as §1
# Acinetobacter baumannii [37] = test: Antibacterial activity against Acinetobacter baumannii isolate 1035166 measured after 24 hrs by microtiter dilution method; type: functional; details: isolate 1035166, 24 h; procedure, shortened: as §1
smiles,measurement,setting,value
CC(=O)N[C@H](CCCCN)C(=O)N[C@H](CC(C)C)C(=O)N[C@@H](CCN)C(=O)N[C@H](CO)C(=O)N[C@H](CC(C)C)C(=O)N[C@H](CC(C)C)C(=O)N[C@@H](CCN)C(=O)N[C@@H](C(=O)N[C@H](CC(C)C)C(=O)N[C@H](CO)C(=O)N[C@@H](CCN)C(=O)N[C@H](C)C(=O)N[C@H](CCCCN)C(=O)N[C@H](C)C(=O)N[C@H](C)C(=O)N[C@H](CCCCN)C(=O)N[C@H](CC(C)C)C(=O)N[C@@H](CCN)C(=O)N[C@@H](C(=O)N[C@H](CC(C)C)C(=O)N[C@H](CC(C)C)C(=O)N[C@@H](CCN)C(=O)N[C@H](C)C(=O)N[C@H](CC(C)C)C(=O)N[C@H](CO)C(=O)N[C@@H](CCN)C(N)=O)[C@H](C)O)[C@H](C)O (Ac-[dK][dL][Dab][dS][dL][dL][Dab][dT][dL][dS][Dab][dA][dK][dA][dA][dK][dL][Dab][dT][dL][dL][Dab][dA][dL][dS][Dab]-NH2),MIC,Acinetobacter baumannii [1],0.7 µM
same,MIC,Acinetobacter baumannii [2],0.7 µM
same,MIC,Acinetobacter baumannii [3],0.7 µM
same,MIC,Acinetobacter baumannii [4],0.2 µM
same,MIC,Acinetobacter baumannii [5],0.7 µM
same,MIC,Acinetobacter baumannii [6],0.7 µM
same,MIC,Acinetobacter baumannii [7],0.7 µM
same,MIC,Acinetobacter baumannii [8],3 µM
same,MIC,Acinetobacter baumannii [9],0.7 µM
same,MIC,Acinetobacter baumannii [10],1.5 µM
same,MIC,Acinetobacter baumannii [11],0.7 µM
same,MIC,Acinetobacter baumannii [12],1.5 µM
same,MIC,Acinetobacter baumannii [13],0.7 µM
same,selectivity ratio,[14],> 742
same,selectivity ratio,[15],> 742
same,MIC,Acinetobacter baumannii [16],0.7 µM
same,selectivity ratio,[17],> 742
same,selectivity ratio,[18],> 742
same,MIC,Acinetobacter baumannii [19],0.7 µM
same,MIC,Acinetobacter baumannii [20],0.7 µM
same,selectivity ratio,[21],> 742
same,MIC,Acinetobacter baumannii [22],0.7 µM
same,MIC,Acinetobacter baumannii [23],1.5 µM
same,selectivity ratio,[24],> 742
same,MIC,Acinetobacter baumannii [25],1.4 µM
same,MIC,Acinetobacter baumannii [26],1.5 µM
same,MIC,Acinetobacter baumannii [27],3 µM
same,MIC,Acinetobacter baumannii [28],0.7 µM
same,MIC,Acinetobacter baumannii [29],0.7 µM
same,MIC,Acinetobacter baumannii [30],1.4 µM
same,selectivity ratio,[31],> 742
same,MIC,Acinetobacter baumannii [32],1.4 µM
same,HC50 at 18 h,[33],> 742 µM
same,MIC,Acinetobacter baumannii [34],1.5 µM
same,MIC,Acinetobacter baumannii [35],0.7 µM
same,MIC,Acinetobacter baumannii [36],0.7 µM
same,MIC,Acinetobacter baumannii [37],0.7 µM
